DSG3 Ab inh: inhibitors of pemphigus antibody binding to DSG3, primary screen, biochemical, bead-based, flow cytometry, scFv-GFP; DSG3-coupled beads, scFv-anti-DSG3-GFP binding; stronger effect = lower value; 0.48% of 310,000 active; binding (percent of control), % at 10 µM; Desmoglein-3 (Homo sapiens), P32926;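 active = binding more than 3 SD below its plate's average and above zero; inconclusive = below that plate limit but binding exactly zero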;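 also: hits lower antibody fragment binding to DSG3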
UHRF1 binding: UHRF1 methylated DNA binding inhibitors, primary screen, counter-screen for MBD2 inhibitor project, biochemical, TR-FRET, human UHRF1, single concentration. inhibition, % at 4.4 µM. AID 687016, 2013. E3 ubiquitin-protein ligase UHRF1 (Homo sapiens), Q96T88. 0.75% of 370,000 active. UHRF1 binding to methylated oligo; in the data active = inhibition above about 21%;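 also: UHRF1 SRA domain binding a hemimethylated CpG hairpin DNA probe; 0% = median of test compound wells and 100% = reference inhibitor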
DNMT1 inh: human DNMT1 methyltransferase inhibitors, primary screen, biochemical, molecular beacon, fluorescence, HinP1I cleavage, uHTS. DNA (cytosine-5)-methyltransferase 1 (Homo sapiens), P26358. inhibition (reported as % activation of signal), % at 10 µM. 0.83% of 360,000 active. AID 588458, 2011; in the data active = inhibition above about 50%
Target sequence (P26358 504-1616 limits assumed): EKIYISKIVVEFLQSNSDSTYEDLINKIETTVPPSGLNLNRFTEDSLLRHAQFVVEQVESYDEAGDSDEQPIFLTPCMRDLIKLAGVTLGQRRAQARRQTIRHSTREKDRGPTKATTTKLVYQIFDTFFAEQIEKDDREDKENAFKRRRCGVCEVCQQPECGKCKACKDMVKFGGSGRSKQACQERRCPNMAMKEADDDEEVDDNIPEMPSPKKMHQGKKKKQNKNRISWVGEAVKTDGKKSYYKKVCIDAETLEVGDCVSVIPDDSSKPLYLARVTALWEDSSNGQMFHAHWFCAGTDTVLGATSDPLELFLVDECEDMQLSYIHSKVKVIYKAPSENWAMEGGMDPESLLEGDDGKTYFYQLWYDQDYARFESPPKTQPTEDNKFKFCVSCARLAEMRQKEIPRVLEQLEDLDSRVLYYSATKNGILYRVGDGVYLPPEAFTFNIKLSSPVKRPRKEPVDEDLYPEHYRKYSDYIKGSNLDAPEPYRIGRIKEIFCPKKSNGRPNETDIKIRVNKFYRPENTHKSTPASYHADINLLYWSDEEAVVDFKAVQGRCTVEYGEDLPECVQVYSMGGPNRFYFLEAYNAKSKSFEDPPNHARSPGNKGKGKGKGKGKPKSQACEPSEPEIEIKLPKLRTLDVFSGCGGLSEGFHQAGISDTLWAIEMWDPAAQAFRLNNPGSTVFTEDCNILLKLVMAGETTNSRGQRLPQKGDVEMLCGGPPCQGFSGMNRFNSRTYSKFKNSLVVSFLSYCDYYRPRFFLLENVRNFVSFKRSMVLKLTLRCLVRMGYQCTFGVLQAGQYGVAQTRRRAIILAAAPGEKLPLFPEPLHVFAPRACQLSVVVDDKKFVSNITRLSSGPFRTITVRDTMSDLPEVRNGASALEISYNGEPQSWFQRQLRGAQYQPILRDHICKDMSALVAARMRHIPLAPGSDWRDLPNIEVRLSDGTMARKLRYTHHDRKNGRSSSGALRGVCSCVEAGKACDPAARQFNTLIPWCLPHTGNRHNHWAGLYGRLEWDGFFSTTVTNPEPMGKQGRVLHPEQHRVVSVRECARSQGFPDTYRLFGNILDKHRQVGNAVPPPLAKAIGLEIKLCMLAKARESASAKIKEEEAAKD
SUMO1-SIM PPI: modulators of SUMO1 protein-protein interactions, primary screen, biochemical, uHTS. 0.33% of 360,000 active. Small ubiquitin-related modifier 1 (Homo sapiens), P63165. SUMO1 binding to a labelled peptide, TR-FRET, 1 h. inhibition, % at 20 µM. AID 602429, 2012; in the data active = inhibition above about 37%
MBD2 inh: inhibitors of MBD2 binding to methylated DNA, primary screen, biochemical, TR-FRET, DNA-binding domain, human; Methyl-CpG-binding domain protein 2 (Homo sapiens), Q9UBB5; MBD2 binding to methylated oligonucleotide; inhibition, % at 4.4 µM; 0.31% of 370,000 active; AID 686964, 2013; in the data active = inhibition above about 13%
HCV NS3 hel inh: inhibitors of HCV NS3 helicase, primary screen, biochemical, Cy5 molecular beacon fluorescence; 0.56% of 290,000 active; Hepatitis C virus NS3 helicase; NS3 helicase DNA unwinding; inhibition, % at 10.9 µM;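 active = inhibition above the mean of all tested compounds plus 3 SD, set per campaign, cut at about 35% in these data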;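 also: 0% = DMSO wells and 100% = thioflavine S control wells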
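assay system = NS3 helicase fragment of HCV | buffer or medium = MOPS pH 6.5, MgCl2, DTT, Tween20, BSA | timing = 60 min unwinding reaction at 25 °C after ATP addition | signal = Cy5 beacon fluorescence read at start and 1 h | read-out basis = % inhibition of unwinding | control set = low DMSO, high thioflavine S at 110 µM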
Beacon interf DR: spectral interference with molecular beacon fluorescence, dose response, artefact control for DNMT1 inhibitor project, biochemical, fluorescent molecular beacon; shares compounds with DNMT1 inh; spectral interference counter-screen; IC50, µM; 200 tested, under 10 active; call rule not given here
DNMT1 inh conf: DNMT1 methyltransferase inhibitor retest, confirmation, biochemical, molecular beacon, fluorescence, single concentration | shares compounds with DNMT1 inh | DNMT1 molecular beacon HinP1I cleavage | inhibition, % at 10 µM | 8% of 2,300 active | AID 602385, 2012;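 active = average inhibition of at least 30% in the single-concentration confirmation test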
Beacon interf: beacon fluorescence artifact counter-screen | shares compounds with DNMT1 inh | activation (fluorescence interference), % at 10 µM | DNMT1 molecular beacon spectral interference counterscreen, fluorescence 485/520 | 1% of 2,300 active;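 active = activation of at least 30% at 10 µM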;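 also: DNMT1 catalytic domain with a HinP1I cleavage step and a FAM/dabcyl DNA beacon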
* marks the source's active call; other numbers are inactive results; ? = inconclusive; nt = no result shown. Hits are enriched below; roughly 2.5% of the tested compounds scored in any of these assays.

SMILES	DSG3 Ab inh	UHRF1 binding	DNMT1 inh	SUMO1-SIM PPI	MBD2 inh	HCV NS3 hel inh	DNMT1 inh conf	Beacon interf	others
Cc1ccc(C(=O)Nc2cccc(C(F)(F)F)c2)cc1NC(=O)c1[nH]cnc1C(N)=O	101	-3	56*	9	0	nt	3	-1
c1ccc(Cn2c(SCc3nc4ccccc4s3)nnc2-c2ccco2)cc1	103	-1	104*	37	-5	19	1	6
O=C1CCCC(O)=C1Sc1ccccc1C(=O)O	98	15	67*	13	6	9	2	0
O=C(CC1CCC1)Nc1cccc2c([N+](=O)[O-])cccc12	96	5	1	-32	4	nt	nt	nt
CCOC(=O)c1cccc(NC(=O)c2cc3sccc3n2C)c1	102	-4	-7	-1	1	-6	nt	nt
O=C(c1ccc(=O)oc1)N1CCCc2ccccc21	105	17	105*	12	4	4	10	-4
Cn1cnnc1SCC(=O)Nc1sc2c(c1C(N)=O)CCC2	94	25*	85*	43*	10	2	17	3
COc1cccc(N2CCN(C(=O)CCn3nnc4ccccc43)CC2)c1	nt	1	nt	nt	-2	nt	nt	nt
CCN(CC(=O)Nc1c(F)cccc1F)C(=O)CSCc1ccc(C)cc1	98	0	5	2	1	nt	nt	nt
O=C(N=Nc1c(O)[nH]c2ccc([N+](=O)[O-])cc12)c1ccccc1Cl	97	-1	6	18	1	-2	nt	nt
O=C(Nc1cnn(Cc2ccc(F)cc2)c1)C(c1ccccc1)c1ccccc1	104	1	-14	-1	4	-3	nt	nt
Cc1ccc(NC(=O)CN2C(=O)N/C(=C\c3cccn3-c3cccc(C(=O)O)c3)C2=O)cc1	92	nt	91*	5	nt	18	60*	0	Beacon interf DR=>99
C=C(C)CN(CC)c1nc(N)c2c(N)nc3c(c2c1C#N)CC(=O)N3C12CC3CC(CC(C3)C1)C2	102	-8	-19	17	2	-15	nt	nt
COc1ccc(Cl)cc1NC(=O)CN(C)C(=O)c1cc2c(F)cccc2s1	nt	0	-10	-1	-4	nt	nt	nt
Cc1ccc([N+](=O)[O-])cc1-c1ccc(/C=C(\C#N)c2[nH]nc(N)c2C#N)o1	86*	0	84*	58*	-3	19	6	-6
O=c1[nH]c2cc3c(cc2cc1CN(Cc1nnnn1CC1CCCO1)C1CCCCC1)OCO3 (stereo not drawn)	103	-8	1	-16	-7	-1	nt	nt
Cc1cccc(C(=O)OCC(=O)N2CC(C)OC(C)C2)c1C (stereo not drawn)	103	-2	1	-6	3	4	nt	nt
CCOC(=O)C1CCCN(C(=O)c2cc(C(C)(C)C)nn2C)CC1 (stereo not drawn)	nt	1	-4	4	0	nt	nt	nt
CC(OC(=O)c1ccccc1NS(=O)(=O)c1cccc(C(F)(F)F)c1)C(=O)N(C)Cc1ccccc1 (stereo not drawn)	88	0	-1	-1	3	11	nt	nt
CCc1c(O)cc(=O)n(-c2ccccc2)c1-c1ccccc1	98	4	58*	5	1	14	7	4
O=C(CN1C(=O)/C(=C\c2ccco2)SC1=S)Nc1ccc(O)cc1C(=O)O	101	87*	90*	87*	27*	31	14	1
COC(=O)N/N=C/c1cc(OC)c(O)c([N+](=O)[O-])c1	97	7	1	-7	-13	-8	nt	nt
O=C1CCC/C(=N/NC(=O)C2CCN(S(=O)(=O)c3cccs3)CC2)C1	98	-1	71*	0	-1	-7	1	4
CCOCCCNC(=O)c1cc(Cl)c(NC(=O)C2=C(C)OCCS2)cc1OC	107	-3	-2	4	-1	-1	nt	nt
O=C(O)CC(NC(=O)Cc1ccccc1)c1ccccc1 (stereo not drawn)	114	4	3	0	1	6	nt	nt
SMILES	DSG3 Ab inh	UHRF1 binding	DNMT1 inh	SUMO1-SIM PPI	MBD2 inh	HCV NS3 hel inh	DNMT1 inh conf	Beacon interf	others
COc1ccccc1CNC(=O)/C=C/c1ccc(Br)o1	97	-2	91*	72*	-2	17	5	-1
Cc1cc(C)c2nc(N3C(=O)C(O)=C(C(=O)c4ccco4)C3c3ccco3)sc2c1 (stereo not drawn)	102	4	58*	17	0	9	15	-1
NC(N)=NCCCS(=O)(=O)Nc1ccc(Nc2c3ccccc3nc3cc([N+](=O)[O-])ccc23)cc1	93	4	67*	26	-1	nt	72*	-16	Beacon interf DR=>99
CCCCCCCCN1C(=O)[C@@H](CC(=O)N2CCN(C(=O)C3CC3)CC2)C[C@@]2(C(=O)OC)C1=C[C@H](COCc1ccccc1)O[C@@H]2C	nt	0	nt	nt	3	nt	nt	nt
O=C(O)COn1c(-c2ccccc2)nc2ccc([N+](=O)[O-])cc21	94	1	66*	12	5	2	2	-1
Cc1ccccc1N(C(=O)c1snc(C(N)=O)c1N)C(C)C(=O)NC1CCCCC1 (stereo not drawn)	91	-1	-2	-10	1	6	nt	nt
O=C(C[C@H]1C/C=C\C[C@H](NC(=O)OCC2c3ccccc3-c3ccccc32)C(=O)OC[C@H](Cc2ccccc2)NC1=O)N[C@H](CO)Cc1ccccc1	92	0	51*	1	1	nt	3	-3
COc1ccc(OC)c(NC(=O)CSc2nc3ccccc3c3nc4ccccc4n23)c1	nt	nt	nt	nt	nt	9	nt	nt
Cc1ccc(CN2CCCCC(NC(=O)Nc3ccccc3)C2=O)cc1 (stereo not drawn)	nt	-1	nt	nt	2	nt	nt	nt
Cc1cccc(NC(=S)NCc2cccs2)c1C	85	0	-1	3	0	-10	nt	nt
COc1ccc(/C=N/NC(=O)C2C(C=C(Cl)Cl)C2(C)C)c(OC)c1 (stereo not drawn)	100	20	2	2	1	-6	nt	nt
CCn1cnc2c1c(=O)n(Cc1cccc(Br)c1)c(=O)n2Cc1ccccc1	120	-1	68*	6	4	-13	9	10
CSc1nc(NCCOCCO)c2sc3nc(-c4ccco4)c4c(c3c2n1)CCC4	106	29*	87*	23	9	30	20	19
